Laboratory results taken from ChEMBL document CHEMBL1132831, “Synthesis and characterization of a potent and selective protein tyrosine phosphatase inhibitor, 2” (Bioorg Med Chem Lett, 2000).

Molecular target: T1, Receptor-type tyrosine-protein phosphatase C (Homo sapiens, UniProt P08575)
T1 sequence (P08575 whole entry): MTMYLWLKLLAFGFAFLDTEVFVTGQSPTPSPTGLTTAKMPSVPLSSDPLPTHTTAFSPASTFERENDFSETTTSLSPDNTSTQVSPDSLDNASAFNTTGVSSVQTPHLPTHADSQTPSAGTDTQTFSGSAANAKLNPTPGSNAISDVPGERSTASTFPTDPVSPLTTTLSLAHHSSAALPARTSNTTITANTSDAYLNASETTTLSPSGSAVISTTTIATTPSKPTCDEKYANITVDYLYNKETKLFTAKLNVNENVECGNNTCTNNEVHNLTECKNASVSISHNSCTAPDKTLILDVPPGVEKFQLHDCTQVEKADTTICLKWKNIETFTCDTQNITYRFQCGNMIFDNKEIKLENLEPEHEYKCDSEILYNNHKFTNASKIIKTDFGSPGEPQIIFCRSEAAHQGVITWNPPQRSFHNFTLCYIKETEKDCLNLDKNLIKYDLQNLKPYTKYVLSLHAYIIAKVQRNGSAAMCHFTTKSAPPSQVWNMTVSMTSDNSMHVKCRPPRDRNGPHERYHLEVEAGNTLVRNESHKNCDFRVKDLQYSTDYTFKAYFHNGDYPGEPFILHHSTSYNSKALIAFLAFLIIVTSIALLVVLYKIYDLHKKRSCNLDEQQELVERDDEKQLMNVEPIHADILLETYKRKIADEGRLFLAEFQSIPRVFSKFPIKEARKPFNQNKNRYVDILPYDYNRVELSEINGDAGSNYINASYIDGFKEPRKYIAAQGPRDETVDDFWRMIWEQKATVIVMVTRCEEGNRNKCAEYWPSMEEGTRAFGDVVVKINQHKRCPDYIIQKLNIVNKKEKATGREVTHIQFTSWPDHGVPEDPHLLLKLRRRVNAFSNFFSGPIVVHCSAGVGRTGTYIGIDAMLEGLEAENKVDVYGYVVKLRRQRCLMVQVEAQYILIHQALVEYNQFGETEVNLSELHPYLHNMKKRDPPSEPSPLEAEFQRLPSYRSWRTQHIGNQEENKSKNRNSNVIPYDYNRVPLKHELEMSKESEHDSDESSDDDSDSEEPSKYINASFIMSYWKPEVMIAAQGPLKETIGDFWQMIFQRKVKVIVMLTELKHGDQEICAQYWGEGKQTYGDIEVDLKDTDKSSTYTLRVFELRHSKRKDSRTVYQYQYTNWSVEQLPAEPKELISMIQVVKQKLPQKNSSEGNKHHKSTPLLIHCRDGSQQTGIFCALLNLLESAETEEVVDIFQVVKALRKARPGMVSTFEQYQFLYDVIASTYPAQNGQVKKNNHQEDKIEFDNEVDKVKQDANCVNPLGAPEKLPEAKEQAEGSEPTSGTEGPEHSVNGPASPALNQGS
Test: The compound was evaluated for its inhibitory activity towards Protein tyrosine phosphatase of CD45
Summary of the method: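 Commercial enzyme with 1 mM p-nitrophenyl phosphate in 25 mM MOPS pH 6.5, 5 mM EDTA, 1 mM dithiothreitol. Compound was tested at various concentrations from 30 nM, with a 30 min incubation at 37 °C. The reaction was stopped with 1 N NaOH and read at 405 nm. IC50 was obtained by nonlinear regression curve fitting.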
Work on `CC(C)Oc1ccc2[nH]c([S+]([O-])Cc3ccccn3)nc2c1` (configuration not stated) yielded an IC50 of 120 µM.
Molecule `CSc1ccnc(CSc2nc3ccc(OC(C)C)cc3[nH]2)c1` has an IC50 greater than 1000 µM.
Work on `CSc1ccnc(C[S+]([O-])c2nc3ccc(OC4CCCCC4)cc3[nH]2)c1` (configuration not stated) yielded an IC50 of 80.5 µM.
Work on `Cc1ccnc(C[S+]([O-])c2nc3ccc(OC(C)C)cc3[nH]2)c1` (configuration not stated) yielded an IC50 of 380 µM.
With `CSc1ccnc(C[S+]([O-])c2nc3cc(OC(C)C)ccc3[nH]2)c1` (configuration not stated) the IC50 was 0.28 µM.

Test system: not listed separately
Test: The compound was evaluated for its inhibitory effect of dual specificity phosphatases of VHR
Summary of the method: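 Bacterially expressed GST-VHR fusion protein with 1 mM p-nitrophenyl phosphate in 25 mM MOPS pH 6.5, 5 mM EDTA, 1 mM dithiothreitol. Compound was present at various concentrations from 30 nM during 30 min at 37 °C. NaOH was then added and absorbance read at 405 nm. IC50 was derived by nonlinear regression.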
In the case of VANADATE, the IC50 is reported as 106 µM.
In the case of `CSc1ccnc(C[S+]([O-])c2nc3cc(OC(C)C)ccc3[nH]2)c1` (configuration not stated), the IC50 is reported as 50.2 µM.
